{
  "source": "ChEMBL document CHEMBL2434893",
  "about": "“Synthesis, DNA binding and anti-leukemic activity of an aminoacyl nucleolipid” (Bioorg Med Chem Lett, 2013)",
  "key": {"[1]": {"test_system": "U-251", "experiment": "Cytotoxicity against human U251 cells assessed as cell growth at 10 uM after 48 hrs by SRB assay relative to control", "format": "functional", "details": "U-251, 48 h, read-out: Activity", "summary_of_the_method": "(§1)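 Single-dose (10 μM) screen run by the NCI Developmental Therapeutics Program on its 60 human cancer cell line panel. Viability was determined after 48 h incubation with the cells at 37 °C.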"}, "[2]": {"test_system": "SNB-75", "experiment": "Cytotoxicity against human SNB75 cells assessed as cell growth at 10 uM after 48 hrs by SRB assay relative to control", "format": "functional", "details": "SNB-75, 48 h, read-out: Activity", "summary_of_the_method": "as §1"}, "[3]": {"test_system": "SNB-19", "experiment": "Cytotoxicity against human SNB19 cells assessed as cell growth at 10 uM after 48 hrs by SRB assay relative to control", "format": "functional", "details": "SNB-19, 48 h, read-out: Activity", "summary_of_the_method": "as §1"}, "[4]": {"test_system": "KM12", "experiment": "Cytotoxicity against human KM12 cells assessed as cell growth at 10 uM after 48 hrs by SRB assay relative to control", "format": "functional", "details": "KM12, 48 h, read-out: Activity", "summary_of_the_method": "(§2)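 NCI Developmental Therapeutics Program 60-cell-line screen at a single dose of 10 μM. Cells incubated with compound for 48 h at 37 °C before viability determination.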"}, "[5]": {"test_system": "SW-620", "experiment": "Cytotoxicity against human SW620 cells assessed as cell growth at 10 uM after 48 hrs by SRB assay relative to control", "format": "functional", "details": "SW-620, 48 h, read-out: Activity", "summary_of_the_method": "as §1"}, "[6]": {"test_system": "COLO 205", "experiment": "Cytotoxicity against human COLO205 cells assessed as cell growth at 10 uM after 48 hrs by SRB assay relative to control", "format": "functional", "details": "COLO 205, 48 h, read-out: Activity", "summary_of_the_method": "as §2"}, "[7]": {"test_system": "SR", "experiment": "Cytotoxicity against human SR cells assessed as cell growth at 10 uM after 48 hrs by SRB assay relative to control", "format": "functional", "details": "read-out: Activity", "summary_of_the_method": "as §1"}, "[8]": {"test_system": "HL-60(TB)", "experiment": "Cytotoxicity against human HL-60(TB) cells assessed as cell growth at 10 uM after 48 hrs by SRB assay relative to control", "format": "functional", "details": "HL-60, 48 h, read-out: Activity", "summary_of_the_method": "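Single-dose screen run by the NCI Developmental Therapeutics Program on its 60 human cancer cell line panel, leukemia lines included. Cells were exposed to 10 μM ligand and incubated at 37 °C for 48 h. Cell viability was then determined.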"}, "[9]": {"experiment": "Binding affinity to GRP78 duplex DNA (unknown origin) assessed as DNA-compound complex formation at 3.9 mM measured at 36 hrs by dynamic light scattering analysis relative to control", "summary_of_the_method": "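DNA (1.1 μM), with or without ligand at 3.9 mM, incubated 36 h in phosphate buffer. Particle size then measured by dynamic light scattering against native DNA and ligand alone.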"}, "[10]": {"experiment": "Binding affinity to GRP78 duplex DNA (unknown origin) at 0.2 to 3.9 mM by CD spectrophotometric analysis", "summary_of_the_method": "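CD spectra recorded on duplex DNA (1.1 μM) in phosphate buffer (140 mM KCl, 1 mM MgCl₂, 5 mM sodium phosphate, pH 7.2) titrated with ligand 0–3.9 mM. Samples prepared as for melting. Molar ellipticity followed at the 260–280 nm maximum and the 248 nm minimum.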"}, "[11]": {"experiment": "Binding affinity to GRP78 duplex DNA (unknown origin) after 36 hrs by gel shift mobility assay", "summary_of_the_method": "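Complementary strands (0.57 μM) annealed in 30% sucrose in TAE buffer (89 mM Tris/acetate, 2.5 mM EDTA, […]), incubated 36 h at 37 °C with ligand at 0, 5, 25, 50, 100 equiv per DNA phosphate (0, 0.2, 0.9, 1.9, 3.9 mM). Run on 24% native PAGE. DNA bands visualized by UV-shadowing at 260 nm. K_D taken from the duplex band ratio with versus without ligand.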"}, "[12]": {"test_system": "MDA-MB-468", "experiment": "Cytotoxicity against human MDA-MB-468 cells assessed as cell growth at 10 uM after 48 hrs by SRB assay relative to control", "format": "functional", "details": "MDA-MB-468, 48 h, read-out: Activity", "summary_of_the_method": "as §2"}, "[13]": {"test_system": "T47D", "experiment": "Cytotoxicity against human T47D cells assessed as cell growth at 10 uM after 48 hrs by SRB assay relative to control", "format": "functional", "details": "read-out: Activity", "summary_of_the_method": "as §1"}, "[14]": {"test_system": "BT-549", "experiment": "Cytotoxicity against human BT549 cells assessed as cell growth at 10 uM after 48 hrs by SRB assay relative to control", "format": "functional", "details": "BT-549, 48 h, read-out: Activity", "summary_of_the_method": "as §2"}, "[15]": {"test_system": "MDA-MB-231", "experiment": "Cytotoxicity against human MDA-MB-231 cells assessed as cell growth at 10 uM after 48 hrs by SRB assay relative to control", "format": "functional", "details": "MDA-MB-231, 48 h, read-out: Activity", "summary_of_the_method": "as §2"}, "[16]": {"test_system": "MCF7", "experiment": "Cytotoxicity against human MCF7 cells assessed as cell growth at 10 uM after 48 hrs by SRB assay relative to control", "format": "functional", "details": "MCF7, 48 h, read-out: Activity", "summary_of_the_method": "as §2"}, "[17]": {"test_system": "DU-145", "experiment": "Cytotoxicity against human DU145 cells assessed as cell growth at 10 uM after 48 hrs by SRB assay relative to control", "format": "functional", "details": "DU-145, 48 h, read-out: Activity", "summary_of_the_method": "as §2"}, "[18]": {"test_system": "UO-31", "experiment": "Cytotoxicity against human UO31 cells assessed as cell growth at 10 uM after 48 hrs by SRB assay relative to control", "format": "functional", "details": "UO-31, 48 h, read-out: Activity", "summary_of_the_method": "as §1"}, "[19]": {"test_system": "TK-10", "experiment": "Cytotoxicity against human TK10 cells assessed as cell growth at 10 uM after 48 hrs by SRB assay relative to control", "format": "functional", "details": "TK-10, 48 h, read-out: Activity", "summary_of_the_method": "as §1"}, "[20]": {"test_system": "ACHN", "experiment": "Cytotoxicity against human ACHN cells assessed as cell growth at 10 uM after 48 hrs by SRB assay relative to control", "format": "functional", "details": "read-out: Activity", "summary_of_the_method": "as §2"}, "[21]": {"test_system": "A498", "experiment": "Cytotoxicity against human A498 cells assessed as cell growth at 10 uM after 48 hrs by SRB assay relative to control", "format": "functional", "details": "A498, 48 h, read-out: Activity", "summary_of_the_method": "as §2"}, "[22]": {"test_system": "786-0", "experiment": "Cytotoxicity against human 786-0 cells assessed as cell growth at 10 uM after 48 hrs by SRB assay relative to control", "format": "functional", "details": "786-0, 48 h, read-out: Activity", "summary_of_the_method": "as §2"}, "[23]": {"experiment": "Cytotoxicity against human NCI-ADR-RES cells assessed as cell growth at 10 uM after 48 hrs by SRB assay relative to control", "format": "functional", "details": "read-out: Activity", "summary_of_the_method": "as §2"}, "[24]": {"test_system": "OVCAR-8", "experiment": "Cytotoxicity against human OVCAR8 cells assessed as cell growth at 10 uM after 48 hrs by SRB assay relative to control", "format": "functional", "details": "OVCAR-8, 48 h, read-out: Activity", "summary_of_the_method": "as §2"}, "[25]": {"test_system": "OVCAR-4", "experiment": "Cytotoxicity against human OVCAR4 cells assessed as cell growth at 10 uM after 48 hrs by SRB assay relative to control", "format": "functional", "details": "OVCAR-4, 48 h, read-out: Activity", "summary_of_the_method": "as §2"}, "[26]": {"test_system": "OVCAR-3", "experiment": "Cytotoxicity against human OVCAR3 cells assessed as cell growth at 10 uM after 48 hrs by SRB assay relative to control", "format": "functional", "details": "OVCAR-3, 48 h, read-out: Activity", "summary_of_the_method": "as §2"}, "[27]": {"test_system": "MDA-MB-435", "experiment": "Cytotoxicity against human MDA-MB-435 cells assessed as cell growth at 10 uM after 48 hrs by SRB assay relative to control", "format": "functional", "details": "MDA-MB-435, 48 h, read-out: Activity", "summary_of_the_method": "as §2"}, "[28]": {"test_system": "M14", "experiment": "Cytotoxicity against human M14 cells assessed as cell growth at 10 uM after 48 hrs by SRB assay relative to control", "format": "functional", "details": "M14, 48 h, read-out: Activity", "summary_of_the_method": "as §2"}, "[29]": {"test_system": "Malme-3M", "experiment": "Cytotoxicity against human MALME-3M cells assessed as cell growth at 10 uM after 48 hrs by SRB assay relative to control", "format": "functional", "details": "read-out: Activity", "summary_of_the_method": "as §2"}},
  "note": "Calls of active or inactive are those of the source. The calls are words filed in the database; no cut-off is given here.",
  "data": [
    {"smiles": "CCCCCCCCCCCCCCCC(=O)O[C@@H]1[C@H](OC(=O)CCCCCCCCCCCCCCC)[C@@H](C(=O)N[C@@H](CCCCN)C(=O)OC)O[C@H]1n1cnc2c(=O)[nH]c(NC(=O)C(C)C)nc21.Cl", "values": [
      {"measurement": "growth at 10 µM", "setting": "[1]", "result": 90.2, "unit": "%"},
      {"measurement": "growth at 10 µM", "setting": "[2]", "result": 94.1, "unit": "%"},
      {"measurement": "growth at 10 µM", "setting": "[3]", "result": 93.5, "unit": "%"},
      {"measurement": "growth at 10 µM", "setting": "[4]", "result": 95, "unit": "%"},
      {"measurement": "growth at 10 µM", "setting": "[5]", "result": 104, "unit": "%"},
      {"measurement": "growth at 10 µM", "setting": "[6]", "result": 101, "unit": "%"},
      {"measurement": "growth at 10 µM", "setting": "[7]", "result": 9.69, "unit": "%"},
      {"measurement": "growth at 10 µM", "setting": "[8]", "result": 98.3, "unit": "%"},
      {"measurement": "fold change (FC)", "setting": "[9]", "result": "> 2"},
      {"measurement": "Activity", "setting": "[10]", "result": "Active"},
      {"measurement": "Kd", "setting": "[11]", "result": 700, "unit": "µM"},
      {"measurement": "growth at 10 µM", "setting": "[12]", "result": 83.1, "unit": "%"},
      {"measurement": "growth at 10 µM", "setting": "[13]", "result": 88.2, "unit": "%"},
      {"measurement": "growth at 10 µM", "setting": "[14]", "result": 105, "unit": "%"},
      {"measurement": "growth at 10 µM", "setting": "[15]", "result": 118, "unit": "%"},
      {"measurement": "growth at 10 µM", "setting": "[16]", "result": 96.4, "unit": "%"},
      {"measurement": "growth at 10 µM", "setting": "[17]", "result": 107, "unit": "%"},
      {"measurement": "growth at 10 µM", "setting": "[18]", "result": 87.1, "unit": "%"},
      {"measurement": "growth at 10 µM", "setting": "[19]", "result": 101, "unit": "%"},
      {"measurement": "growth at 10 µM", "setting": "[20]", "result": 102, "unit": "%"},
      {"measurement": "growth at 10 µM", "setting": "[21]", "result": 98.1, "unit": "%"},
      {"measurement": "growth at 10 µM", "setting": "[22]", "result": 98.1, "unit": "%"},
      {"measurement": "growth at 10 µM", "setting": "[23]", "result": 102, "unit": "%"},
      {"measurement": "growth at 10 µM", "setting": "[24]", "result": 87, "unit": "%"},
      {"measurement": "growth at 10 µM", "setting": "[25]", "result": 120, "unit": "%"},
      {"measurement": "growth at 10 µM", "setting": "[26]", "result": 105, "unit": "%"},
      {"measurement": "growth at 10 µM", "setting": "[27]", "result": 99.7, "unit": "%"},
      {"measurement": "growth at 10 µM", "setting": "[28]", "result": 93.7, "unit": "%"},
      {"measurement": "growth at 10 µM", "setting": "[29]", "result": 98.5, "unit": "%"}
    ]}
  ]
}
